Bioassay records as filed in PubChem.
Compounds with a hit are over-represented: about 1.4% of the library has one in this group of screens.
CDK5 p35 inh – blocks human CDK5/p35 kinase activity; Recombinant CDK5/p35, ADP-Glo luminescence, 60 min; inhibition, % at 10 µM; actives 0.01% (n = 330,000);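 active means highest replicate inhibition of at least 50% and at least 75% of replicates reaching 50%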;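 further: plate controls were DMSO neutral control for no effect and GW8510 at 10 µM for full effect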
Target sequence (Q00535 whole entry, looked up): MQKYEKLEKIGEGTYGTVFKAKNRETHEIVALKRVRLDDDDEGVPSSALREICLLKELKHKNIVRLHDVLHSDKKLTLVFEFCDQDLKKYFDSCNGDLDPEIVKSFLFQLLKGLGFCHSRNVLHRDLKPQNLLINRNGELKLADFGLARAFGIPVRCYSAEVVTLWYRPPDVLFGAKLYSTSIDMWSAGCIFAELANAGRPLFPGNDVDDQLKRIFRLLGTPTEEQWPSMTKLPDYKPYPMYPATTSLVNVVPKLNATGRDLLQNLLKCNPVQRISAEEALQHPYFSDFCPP
Target sequence (Q15078 whole entry, looked up): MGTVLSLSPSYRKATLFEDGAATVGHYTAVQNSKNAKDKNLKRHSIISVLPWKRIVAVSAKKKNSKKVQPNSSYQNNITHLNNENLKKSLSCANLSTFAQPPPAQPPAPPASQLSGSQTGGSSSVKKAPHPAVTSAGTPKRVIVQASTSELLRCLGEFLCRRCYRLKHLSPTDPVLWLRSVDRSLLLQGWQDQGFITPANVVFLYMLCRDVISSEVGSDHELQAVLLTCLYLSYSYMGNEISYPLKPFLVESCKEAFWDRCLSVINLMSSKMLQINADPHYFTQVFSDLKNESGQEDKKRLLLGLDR
GSK3B inh – human GSK3beta kinase inhibition | actives 0.038% (n = 300,000) | P49841 | AID 2097 | activity score (negative = inhibition), % at 10 µM | GST-GSK3beta kinase, ADP-Glo luminescence, 60 min; stronger effect = lower value;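 active means more than half of replicate wells score below -50%, meaning over 50% inhibition versus plate controls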;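 further: 0% = median DMSO wells and -100% = median GW8510 positive control wells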
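Test system – GST-tagged human GSK3beta kinase, cell-free · Incubation – 60 min enzyme reaction, room temperature · Signal – ADP-Glo luminescence · Also added – peptide substrate and ATP at 25 µM · Controls – DMSO neutral wells and GW8510 at 20 µM as positive · Buffer or medium – Tris/MgCl2 kinase buffer · Measure – Luminescence-derived activity versus plate DMSO and GW8510 wells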
GSK3A inh – inhibitors of human GSK-3 alpha kinase; ADP-Glo luminescence, 60 min; AID 2650; inhibition, % at 10 µM; actives 0.1% (n = 320,000); P49840;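 active means more than half of replicates show inhibition above 20%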;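 further: GST-tagged GSK-3 alpha with peptide substrate and 25 µM ATP; 0% = DMSO neutral wells and 100% = GW8510 positive control wells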
GSIS activator – GLuc luminescence reporter in INS-1E cells, primary screen for activators of glucose-dependent secretion of insulin; INS-1E GLuc reporter insulin secretion, 2-3 h; actives 0.61% (n = 370,000); AID 743287; activation, % at 16.6 µM;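 active means lowest replicate activation of at least 40%, so every replicate reaches that level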;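 further: 0% = median of neutral control wells and 100% = median of IBMX positive control wells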
HIV Env fusion – HIV envelope-mediated fusion inhibition | HeLa-JRFL Env/CEM21 cell fusion, luciferase | inhibition, % at 12.3 µM | actives 1.1% (n = 360,000);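 active means mean replicate inhibition score of at least 50 and every replicate individually at or above 50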;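 further: 0% = plate neutral controls and 100% = maraviroc near 300 nM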
STK33 kinase inh – inhibitors of human STK33 kinase | Q9BYT3 | purified STK33, MBP phosphorylation, ADP-Glo luminescence | inhibition, % at 10 µM | actives 0.073% (n = 320,000) | AID 2661;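 active means inhibition at or above 25%, using the most active replicate where run in duplicate; inactive means inhibition below 25%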
Active calls of the source: *; nt = no result shown; [ ] = remark or other dose.

SMILES	CDK5 p35 inh	GSK3B inh	GSK3A inh	GSIS activator	HIV Env fusion	STK33 kinase inh
O=C(Nc1ccc(Br)cn1)c1cccc(S(=O)(=O)N2CCCC2)c1	2.8	nt	-0.9	nt	56.5*	2.7
CO[C@H]1CN(C)C(=O)c2cc(NC(=O)c3cnccn3)ccc2OC[C@@H](C)N(CC2CC2)C[C@H]1C	nt	nt	nt	13.0	nt	nt
Cc1ccc(C(=O)CN2C(=O)c3ccccc3S2(=O)=O)cc1	-0.6	-0.4	0.4	4.1	77.5*	-1.8
CC(C)CC#Cc1ccc2c(c1)O[C@H](CN(C)C(=O)C1CCC1)[C@H](C)CN([C@@H](C)CO)S2(=O)=O	nt	nt	nt	-16.1	28.7[16.7 µM]	nt
CO[C@@H]1CN(C)C(=O)c2cc(NC(=O)C3CC3)ccc2OC[C@@H](C)NC[C@@H]1C	nt	nt	nt	7.8	nt	nt
CCCC#Cc1ccc2c(c1)O[C@@H](CN(C)C(=O)C1CCCCC1)[C@H](C)CN([C@H](C)CO)S2(=O)=O	nt	nt	nt	-10.0	62.3*[16.7 µM]	nt
O=C(c1ccccn1)N1CC2(C1)[C@@H](c1ccccc1)[C@@H](CO)N2C(=O)C1CCCC1	nt	nt	nt	-12.6	nt	nt
COc1ccc(NC(=O)NCCCN2CCN(c3cc(C)ccc3C)CC2)cc1	0.4	-1.0	-2.1	-5.2	58.8*	-0.3
Clc1ccc(C(c2nnnn2CCc2ccccc2)N2CCSCC2)cc1 (configuration not stated)	nt	-3.0	-1.3	nt	100.3*	-0.4
COC(=O)[C@]12C[C@H](CC(=O)NCCC(C)C)C(=O)N(CCC3=CCCCC3)C1=C[C@H](C(C)(C)C)O[C@@H]2C	nt	nt	nt	nt	58.9*	nt
CCOC(=O)c1ccc(NC(=S)Nc2cccc(C)n2)cc1	0.6	-0.8	-4.9	48.3*	10.3	-3.3
O=c1[nH]nc(Sc2ncnc3sccc23)n1CCc1ccccc1	-3.8	-0.9	0.8	nt	64.3*	-0.3
C[C@@H]1CCCCO[C@@H](CN(C)C(=O)CCC(F)(F)F)[C@H](C)CN([C@H](C)CO)C(=O)c2cc(NS(=O)(=O)c3ccc(Cl)cc3)ccc2O1	nt	nt	nt	-21.3	-7.8[16.7 µM]	nt
COCC(=O)Nc1ccc2c(c1)OC[C@H](C)N(C(=O)COC)C[C@H](C)[C@@H](OC)CN(C)C2=O	nt	nt	nt	-2.5	nt	nt
CCCCC(=O)Nc1ncc([N+](=O)[O-])s1	6.5	-60.9*	81.4*	-25.2	-36.8	-0.9
O=C(Nc1ccc(Br)cn1)c1cccc(C(=O)Nc2ccc(Br)cn2)c1	-0.6	-1.6	-1.5	10.6	4.4	0.1
Cc1nn(Cc2ccccc2)c(C)c1NC(=O)CSc1nc(-c2ccccc2)nc2c1cnn2-c1ccccc1	-2.4	2.1	nt	-4.2	nt	nt
O=C(NCc1ccco1)c1ccc(Cn2c(=O)c3sccc3n(Cc3cccc(F)c3)c2=O)cc1	-0.6	3.7	-2.8	-3.7	90.2*	0.6
CO[C@H]1CN(C)C(=O)c2ccc(NS(=O)(=O)c3cn(C)cn3)cc2OC[C@H](C)N(C)C[C@@H]1C	nt	nt	nt	-4.1	nt	nt
COc1ccccc1NC(=O)CCNS(=O)(=O)c1ccc2c(c1)CC(C)N2C(=O)C1CC1 (configuration not stated)	-0.4	2.9	-0.9	-2.8	6.2	-0.7
NC(=O)c1sc2nccc(Nc3ccccc3)c2c1N	2.0	-9.4	29.1	nt	93.2*	9.7
COc1ncnc2sc(-c3ccccc3)cc12	2.6	-1.5	0.3	nt	nt	0.1
Cc1ncccc1C(=O)N1CCCC(C(=O)c2ccc3c4c(cccc24)CC3)C1 (configuration not stated)	0.4	-1.0	0.0	-7.7	90.3*	-0.6
Cc1[nH]nc2c1C(c1cccs1)C1=C(CC(C)(C)CC1=O)N2 (configuration not stated)	1.3	-81.9*	99.3*	35.0	-17.8	0.5
N#C[C@@H]1[C@H](c2ccccc2-c2cccc(F)c2)[C@H](CO)N1C(=O)NC1CCCC1	nt	nt	nt	-29.8	nt	nt
SMILES	CDK5 p35 inh	GSK3B inh	GSK3A inh	GSIS activator	HIV Env fusion	STK33 kinase inh
COc1cccc(CN2[C@@H](CO)[C@H](c3ccccc3)C23CN(Cc2ccccc2OC)C3)c1	nt	nt	nt	-35.2	nt	nt
COc1cc(Cn2c(-c3nonc3N)nc3ccccc32)ccc1C	0.2	-1.9	-0.5	nt	60.0*	-1.3
c1cncc(-c2nnc3sc(C4CCCCC4)nn23)c1	-1.1	-1.1	1.8	nt	nt	-2.0
CN(C)CC(=O)Nc1ccc2c(c1)C(=O)N(C)[C@H]1CC[C@H](CC(=O)Nc3ccc(F)cc3)O[C@@H]1CO2	nt	nt	nt	-5.9	nt	nt
Nc1c(O)ccc2c1C(=O)c1ccccc1C2=O	nt	-13.5	30.5	nt	-14.9	35.5*
CC/C(O)=C1\C(=O)CC(c2ccccc2)CC1=NC(C)C (configuration not stated)	0.1	1.3	0.6	63.3*	-3.0	-0.4
C[C@@H]1CN([C@@H](C)CO)C(=O)Cc2cc(NC(=O)c3ccncc3)ccc2O[C@@H]1CN(C)S(=O)(=O)c1ccc(Cl)cc1	nt	nt	nt	1.3	nt	nt
CCC(=O)Nc1ccc2c(c1)C(=O)N(C)C[C@H](OC)[C@@H](C)CN(Cc1cccc(F)c1)[C@@H](C)CO2	nt	nt	nt	14.5	nt	nt
Cc1cccc(NC(=O)c2cc3n(n2)C(C(F)(F)F)CC(c2ccc4c(c2)OCO4)N3)c1 (configuration not stated)	1.0	-5.1	-1.2	-16.4	106.2*	-1.5
NC(N)=N/N=C/c1ccc(OCc2ccccc2)c(OCc2ccccc2)c1	-1.0	-2.3	-1.9	438.6*	-11.4	0.4
COc1ccc(CC(=O)OCC(=O)N2CCc3ccccc32)cc1OC	1.4	nt	nt	121.2*	nt	nt
CCN=C1S/C(=C\c2ccc(-c3cccc(C(=O)O)c3)o2)C(=O)N1CC	1.2	0.2	3.2	nt	nt	-0.2
Cc1ccc(CSC(Nc2ccc(F)cc2)=C(C#N)C#N)cc1	-1.6	2.2	-0.1	nt	68.1*	-0.7
COc1ccc(Cn2c(SCc3ccc(C)cc3)nc3cc(OC)c(OC)cc3c2=N)cc1Cl	2.5	3.4	3.5	nt	122.4*	0.1
COc1ccc(CN(C)C[C@@H]2Oc3ccc(NS(=O)(=O)c4c(C)noc4C)cc3CC(=O)N([C@H](C)CO)C[C@@H]2C)cc1	nt	nt	nt	-0.6	-3.5[16.7 µM]	nt
CO[C@@H]1CN(C)C(=O)c2ccc(NC(=O)NC(C)C)cc2OC[C@@H](C)N(C(=O)CN(C)C)C[C@H]1C	nt	nt	nt	-2.7	-0.9[16.7 µM]	nt
CC(C)c1c(C(=O)N/N=C/c2ccc3c(c2)OCO3)nnn1-c1nonc1N	-2.4	-0.4	-0.9	-9.8	-2.6	2.4
COc1ccccc1N(C)S(=O)(=O)c1ccc(Cl)c(C(=O)NCC2(N(C)C)CCCCC2)c1	1.4	-3.4	0.8	-17.1	94.6*	0.0
CS(=O)(=O)N1CC2(C1)[C@H](c1ccccc1)[C@H](CO)N2Cc1ccccn1	nt	nt	nt	10.1	nt	nt
CCOc1ccc(OCCCC(=O)Nc2cc(S(=O)(=O)N3CCOCC3)ccc2N2CCOCC2)cc1	1.6	nt	nt	-23.2	nt	nt
CCCc1nnc2c(N(C)S(=O)(=O)c3ccc(C)cc3)nc3ccccc3n12	-1.6	-10.4	0.3	68.2*	14.5	0.6
COc1ccc(S(=O)(=O)N[C@H]2CC[C@@H](CCn3cc(-c4cccc(F)c4)nn3)O[C@H]2CO)cc1	nt	nt	nt	-17.2	13.2[16.7 µM]	nt
